Screens (PubChem)
Shown are actives, neighbours in structure and some others; about 2% of the full set was active somewhere.
CRFR2-BP antag = antagonists of CRF-BP/CRF-R2 complex, primary screen, cell-based, HEK293, calcium dye fluorescence, uHTS. CRF-induced calcium fluorescence. inhibition, % at 11.8 µM. 350,000 compounds, 0.59% hits. AID 588475, 2011;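 active = inhibition of the ligand-induced calcium signal above about 50% at the single tested concentration, limit read from the data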
TRPML3 agonist = human TRPML3 channel agonists, primary screen, cell-based, HEK293 TRPML3-YFP, Fluo-8 calcium fluorescence, 3 µM; Mucolipin-3 (Homo sapiens), Q8TDD5; 100% = the carbachol control signal; activation, % at 3 µM; 220,000 compounds, 0.29% hits; AID 1448, 2008;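 active = activation above its plate's cutoff, the mean activation of the plate's test wells plus 3 SD, cut at about 12% in these data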
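Test system – HEK293 line with stable expression of human TRPML3-YFP channel · Control set – carbachol 87 µM final as high control (100%), DMSO as low control (0%) · Signal – Fluo-8 calcium dye fluorescence, ex 470-495, em 515-575 nm · Incubation – 1-h 37 °C dye load, 5-s basal, 120-s post-compound reads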
TRPN1 ag = zebrafish TRPN1 channel agonists, primary screen, cell-based, HEK293, calcium fluorescence | transient receptor potential cation channel N1 (TRPN1/NompC), Danio rerio | HEK293 zebrafish TRPN1-YFP, Fluo-8 calcium fluorescence; 100% = response to 87 µM carbachol | 220,000 compounds, 0.18% hits | AID 1424, 2008 | activation, % at 3 µM;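 active = activation above its plate's cutoff, the mean activation of test wells on that plate plus 3 SD, cut at about 19% in these data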
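Material: zebrafish TRPN1-YFP in HEK293 cells; Doses: single test compound dose, 3 µM nominal, 0.3% DMSO; Timing: dye loading 1 h at 37 °C, then 30 min room temperature; Technique: intracellular calcium fluorescence with Fluo-8; Benchmarks: high carbachol 87 µM, low DMSO alone.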
CRFBP-R2 agonist = agonists of CRF-BP/CRF-R2 complex, primary screen, cell-based, HEK293, calcium dye fluorescence, uHTS; 350,000 compounds, 0.46% hits; activation, % at 13.2 µM; CRF-binding protein / CRF receptor 2 complex (human); calcium dye fluorescence (FLIPR); percent of saturating CRF peptide response;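 active = activation of at least 50%, plus an integration ratio under a set limit after plate pattern correction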
GPR7 antag = GPR7 receptor antagonists, primary screen, cell-based, fluorescence, single concentration; inhibition, % at 4.4 µM; AID 1861, 2009; GPR7-expressing cells, fluorescence antagonist assay; 290,000 compounds, 1.1% hits; in the data active = inhibition above about 16%, passing the limit was not always enough;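 also: cells stimulated with the agonist NPW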
Target sequence (P48145 whole entry, looked up): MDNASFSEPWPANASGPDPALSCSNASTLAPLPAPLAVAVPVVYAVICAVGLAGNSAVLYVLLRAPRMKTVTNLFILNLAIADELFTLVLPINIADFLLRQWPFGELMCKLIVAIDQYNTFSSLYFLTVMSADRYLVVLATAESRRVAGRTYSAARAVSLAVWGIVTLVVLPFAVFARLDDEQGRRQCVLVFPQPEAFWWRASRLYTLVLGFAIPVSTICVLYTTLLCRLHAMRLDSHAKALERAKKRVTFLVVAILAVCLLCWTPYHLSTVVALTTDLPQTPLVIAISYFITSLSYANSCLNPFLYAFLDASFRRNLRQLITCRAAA
Each line names hits and unclear results; the compound was inactive in the other large screens.

CCCCCCc1cc2cc(/C(N)=N/NC(=O)c3ccncc3)c(=O)oc2cc1O	CRFBP-R2 agonist 102 (no result: TRPML3 agonist, TRPN1 ag, GPR7 antag)
CCOC(=O)c1c(C)n(OCc2ccccc2)c2ccc3nonc3c12	CRFR2-BP antag 53
COc1ccc(CNCCc2ccc(Cl)cc2)cc1OCc1ccccc1	none
Cc1ccccc1NC(=O)C1(NC(=O)c2cccc(N3C(=O)CSC3c3ccccc3)c2)CCCCC1 (configuration not stated)	GPR7 antag 20
CCOC(=O)/C(=C/C=C1\Sc2cc(OCC)c(OCC)cc2N1CC)C(C)=O	TRPML3 agonist 30, TRPN1 ag 46, CRFBP-R2 agonist 279
COc1ccccc1C(=O)COC(=O)c1c(-c2ccccc2)noc1C	CRFR2-BP antag 50 (no result: TRPML3 agonist, TRPN1 ag, GPR7 antag)
Cc1nn(C(C)C(=O)O)c(=O)c2ccccc12 (configuration not stated)	CRFR2-BP antag 56.8
Cc1cc(OCC(=O)N(Cc2ccco2)c2c(N)n(Cc3ccccc3)c(=O)[nH]c2=O)ccc1Cl	none (no result: TRPML3 agonist, TRPN1 ag, GPR7 antag)
COc1ccc(CC(=O)NC2CC(C)(C)NC(C)(C)C2)cc1OC	none (no result: TRPML3 agonist, TRPN1 ag)
COc1ccc(C)cc1S(=O)(=O)N(C)CC(=O)NC1CCCCC1	none
COc1ccc(NC(=O)NCCN2CCN(c3cc(OC)ccc3OC)CC2)cc1	none (no result: TRPML3 agonist, TRPN1 ag)
CCCCCCCCCCCCCCCC[n+]1cccc2ccccc21	none
COc1ccc(C(C(=O)NCc2ccc(F)cc2)N(Cc2cccnc2)C(=O)c2snc(C(N)=O)c2N)cc1 (configuration not stated)	none (no result: TRPML3 agonist, TRPN1 ag)
Cc1cc(C)cc(OCCCC(=O)O)c1	none
O=C(OCC(=O)N1CCN(C(=O)c2ccco2)CC1)c1ccccc1OCc1ccc(Cl)cc1	GPR7 antag 28
COC(=O)c1ccc(OCC(O)CN2C(=O)c3ccccc3S2(=O)=O)cc1 (configuration not stated)	CRFR2-BP antag 58
Cc1nnc2sc(SCC(=O)N3CCc4ccccc43)nn2c1=O	none (no result: TRPML3 agonist, TRPN1 ag, GPR7 antag)
Fc1ccc(Br)cc1C1C=C(c2cccnc2)Nc2ncnn21 (configuration not stated)	CRFBP-R2 agonist 53.3
CC1=C(C(=O)Nc2ccc(Cl)cc2)C(c2cccs2)n2nnnc2N1 (configuration not stated)	GPR7 antag 20
CCOC(=O)c1ccc(N=Cc2nc(-c3ccccc3)oc2OC(C)=O)cc1	none
CC(O)CNc1nc2sc3c(c2c(=O)n1CCc1ccccc1)CCCCC3 (configuration not stated)	none
Cc1cc(C)n2[nH]c(=O)c(N=Nc3cccc(Cl)c3)c2n1	none
O=c1c2cc(Cl)ccc2nc(-c2ccc([N+](=O)[O-])cc2)n1O	none
CCCSc1nnc(-c2cccc(S(=O)(=O)N(C)C)c2)n1-c1cc(OC)ccc1OC	GPR7 antag 20
O=[N+]([O-])c1ccc(CN2CCN(c3ccc4ccccc4n3)CC2)cc1	none
Cc1ccc(OCC(=O)NNC(=S)NC(=O)c2ccc(Br)o2)c(C)c1	CRFBP-R2 agonist 51 (no result: TRPML3 agonist, TRPN1 ag)
N#CC(CCc1ccc([N+](=O)[O-])cc1)(CCc1ccc([N+](=O)[O-])cc1)C(N)=O	none (no result: TRPML3 agonist, TRPN1 ag, GPR7 antag)
Cc1ccccc1CC1(CO)CCCN(C(=O)c2cccc(Cl)c2)C1 (configuration not stated)	none
COc1cccc2c1C(=O)c1c(O)c3c(c(O)c1C2=O)C[C@](O)(C(C)=O)C[C@H]3O[C@@H]1C[C@@H](N)[C@@H](O)[C@@H](C)O1	CRFBP-R2 agonist 64.4 (no result: TRPML3 agonist, TRPN1 ag, GPR7 antag)
CC1CCCN(C(=O)COC(=O)CNS(=O)(=O)c2ccc3ccccc3c2)C1 (configuration not stated)	none (no result: TRPML3 agonist, TRPN1 ag, GPR7 antag)
CC(=O)c1ccc(OCC(O)Cn2nnc3ccccc32)cc1 (configuration not stated)	none
COC(=O)c1sc(-c2ccc(C(C)(C)C)cc2)cc1NC(=O)COCC(=O)O	CRFR2-BP antag 60
C[C@H](N)C(=O)OCc1ccc([N+](=O)[O-])cc1	none
COc1cc(/C=C/[N+](=O)[O-])ccc1OC(=O)/C=C/c1ccc(F)cc1	none (no result: TRPML3 agonist, TRPN1 ag)
COC(=O)C1=C(C)N(Cc2ccccc2)C(=O)N[C@H]1CCc1ccccc1	CRFR2-BP antag 82 (no result: TRPML3 agonist, TRPN1 ag, GPR7 antag)
CCCC1CC(CCc2ccccc2)OS(=O)(=O)N1 (configuration not stated)	none (no result: TRPML3 agonist, TRPN1 ag)
N=C1/C(=C\c2coc3ccccc3c2=O)C(=O)N=C2SC=CN12	TRPML3 agonist 66.3, TRPN1 ag 175.5, CRFBP-R2 agonist 180.6
CC(=O)Oc1oc(-c2ccccc2)nc1C=Nc1ccccc1	CRFBP-R2 agonist 57
CCc1nc2c(c(=O)c3ccccc3n2C)c(=O)n1C1CCCCCC1	TRPML3 agonist 17.6, TRPN1 ag 19.1, CRFBP-R2 agonist 226.3
CS(=O)(=O)N1CCN(C(=O)COc2ccccc2)CC1	none
Cc1nn(-c2cc(C(F)(F)F)ccc2Cl)c2nc(C(F)(F)F)[nH]c(=O)c12	none
N#C/C(N=Nc1ccccc1O)=N\Nc1ccccc1O	CRFR2-BP antag 97, CRFBP-R2 agonist 61 (no result: TRPML3 agonist, TRPN1 ag, GPR7 antag)
Cc1ccc(NC(=O)COC(=O)CCc2c[nH]c3ccccc23)c(C)c1	CRFR2-BP antag 54 (no result: TRPML3 agonist, TRPN1 ag, GPR7 antag)
O=c1c2ccc(Cl)cc2nc(-c2cccc(C(F)(F)F)c2)n1O	CRFBP-R2 agonist 69
O=C(N/N=C1/C(=O)c2cccc3cccc1c23)c1ccc(Cl)cc1	CRFBP-R2 agonist 52
O=C(N/N=C\c1c(O)ccc2ccccc12)c1cncc(Br)c1	CRFBP-R2 agonist 167 (no result: TRPML3 agonist, TRPN1 ag)
CC(=O)NCCC(=O)Nc1ncc(S(=O)(=O)c2ccc([N+](=O)[O-])cc2)s1	none (no result: TRPML3 agonist, TRPN1 ag, GPR7 antag)
COCCn1c(-c2ccc(Br)cc2)csc1=Nc1cccnc1	none
O=C(NCCO)c1nc(C(=O)c2ccc(Cl)cc2)c2ccccc2n1	CRFR2-BP antag 71 (no result: TRPML3 agonist, TRPN1 ag, GPR7 antag)
COc1ccc(-c2cnc3ccccc3n2)cc1NC(=O)CNC(=O)c1ccccc1	none (no result: TRPML3 agonist, TRPN1 ag)
COc1ccc([C@H]2CC(=O)C=C(c3ccnc4ccc(Cl)cc34)C2)cc1	none (no result: TRPML3 agonist, TRPN1 ag, GPR7 antag)
CS(=O)(=O)N1CCN(C(=O)COc2ccc3ccccc3c2)CC1	CRFR2-BP antag 64
